Test results reported in ChEMBL document CHEMBL2157918, “Design and synthesis of 1H-1,2,3-triazoles derived from econazole as antitubercular agents” (Bioorg Med Chem Lett, 2012).
Converted amounts (≈) assume the structure as drawn.

How the values were obtained:
Candida albicans = test: Antifungal activity against Candida albicans ATCC 90027 after 48 hrs by broth microdilution method; assay type: functional; settings: ATCC 90027, 48 h
How it was run: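 Broth microdilution with two-fold compound dilutions in tryptic soy broth. C. albicans grown in the same medium was exposed for 48 h. Growth was visualized with Alamar Blue. MIC was taken as the lowest concentration that inhibited the Alamar Blue color change.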

[1] = system: Mycobacterium tuberculosis; test: Antitubercular activity against Mycobacterium tuberculosis H37Rv expressing GFP after 7 days by reporter gene assay; assay type: functional; settings: 168 h
How it was run: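 Compound dissolved in DMSO, two-fold dilutions in 7H9 broth; Mtb H37Rv-GFP grown in Middlebrook 7H9, inoculum 2 × 10⁵ CFU/mL, exposed 7 days. Fluorescence read; MIC = lowest concentration inhibiting fluorescence by 90% versus bacteria-only wells.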

Vero = test: Cytotoxicity against african green monkey Vero cells after 3 days by MTT assay; assay type: cell-based; settings: Chlorocebus sabaeus, 72 h
How it was run: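 Early-log-phase Vero cell suspension was exposed to serially diluted compounds (initially in DMSO) in RPMI 1640 for 3 days and read by MTT assay. Effect was normalized to DMSO-only wells and IC50 was calculated.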

[2] = Selectivity index, ratio of IC50 for african green monkey Vero cells to MIC90 for Mycobacterium tuberculosis H37Rv; assay type: functional
How it was run: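 Vero cells in early log phase, in RPMI 1640, exposed to serial compound dilutions for 3 days; viability by MTT assay; effect normalized to DMSO-only wells, IC50 by curve fitting. SI = Vero IC50 over Mtb H37Rv-GFP MIC (90% fluorescence inhibition, 7-day 7H9 exposure, 2 × 10⁵ CFU/mL inoculum).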

[3] = system: Mycobacterium tuberculosis; test: Ratio of econazole MIC90 to compound MIC90 for Mycobacterium tuberculosis H37Rv; assay type: functional

Structure (SMILES)	MIC (Candida albicans) [mg/L]	MIC90 [1] [mg/L]	IC50 (Vero) [mg/L]	Selectivity Index [2]	Ratio [3]
OCc1cn(CC(OCc2ccc(Cl)cc2)c2ccc(Cl)cc2Cl)nn1 (stereo not given)	> 256	> 256	19.8 (≈ 48 µM)	–	–
Clc1ccc(COC(Cn2cc(C3CCCCC3)nn2)c2ccc(Cl)cc2Cl)cc1 (stereo not given)	> 256	> 256	> 12.5	–	–
CC(C)(C)c1cn(CC(OCc2ccc(Cl)cc2)c2ccc(Cl)cc2Cl)nn1 (stereo not given)	> 256	> 256	> 25	–	–
Nc1cccc(-c2cn(CC(OCc3ccc(Cl)cc3)c3ccc(Cl)cc3Cl)nn2)c1 (stereo not given)	> 256	> 256	> 50	–	–
Nc1ccc(-c2cn(CC(OCc3ccc(Cl)cc3)c3ccc(Cl)cc3Cl)nn2)cc1 (stereo not given)	> 256	256 (≈ 540 µM)	> 50	–	–
Clc1ccc(COC(Cn2cc(-c3ccccn3)nn2)c2ccc(Cl)cc2Cl)cc1 (stereo not given)	> 256	256 (≈ 557 µM)	> 50	–	–
OC(Cn1ccnn1)c1ccc(Cl)cc1Cl (stereo not given)	> 256	256 (≈ 992 µM)	> 200	–	–
OC(Cn1nnc2ccccc21)c1ccc(Cl)cc1Cl (stereo not given)	> 256	> 256	> 100	–	–
Clc1ccc(COC(Cn2ccnn2)c2ccc(Cl)cc2Cl)cc1 (stereo not given)	> 256	64 (≈ 167 µM)	> 12.5	–	–
Clc1ccc(COC(Cn2nnc3ccccc32)c2ccc(Cl)cc2Cl)cc1 (stereo not given)	> 256	128 (≈ 296 µM)	> 12.5	–	–
CCCCc1cn(CC(O)c2ccc(Cl)cc2Cl)nn1 (stereo not given)	> 256	8 (≈ 25.5 µM)	23.3 (≈ 74.1 µM)	1	2
OCCc1cn(CC(O)c2ccc(Cl)cc2Cl)nn1 (stereo not given)	> 256	256 (≈ 847 µM)	274 (≈ 907 µM)	–	–
OCc1cn(CC(O)c2ccc(Cl)cc2Cl)nn1 (stereo not given)	–	> 256	> 100	–	–
OC(Cn1cc(C2CCCCC2)nn1)c1ccc(Cl)cc1Cl (stereo not given)	> 256	16 (≈ 47 µM)	31.9 (≈ 93.9 µM)	1	–
CC(C)(C)c1cn(CC(O)c2ccc(Cl)cc2Cl)nn1 (stereo not given)	256 (≈ 815 µM)	32 (≈ 102 µM)	33.9 (≈ 108 µM)	–	–
Nc1cccc(-c2cn(CC(O)c3ccc(Cl)cc3Cl)nn2)c1 (stereo not given)	> 256	32 (≈ 91.6 µM)	26.8 (≈ 76.7 µM)	–	–
Nc1ccc(-c2cn(CC(O)c3ccc(Cl)cc3Cl)nn2)cc1 (stereo not given)	> 256	32 (≈ 91.6 µM)	33.9 (≈ 97.2 µM)	–	–
OC(Cn1cc(-c2ccccn2)nn1)c1ccc(Cl)cc1Cl (stereo not given)	–	32 (≈ 95.5 µM)	–	–	–
CCCCc1cn(CC(OCc2ccc(Cl)cc2)c2ccc(Cl)cc2Cl)nn1 (stereo not given)	> 256	128 (≈ 292 µM)	10.6 (≈ 24.2 µM)	–	–
CCCCc1cn(CC(OCc2ccc(OC(F)(F)F)cc2)c2ccc(Cl)cc2Cl)nn1 (stereo not given)	> 256	> 256	63.4 (≈ 130 µM)	–	–
CCCCc1cn(CC(OCc2ccc(F)cc2F)c2ccc(Cl)cc2Cl)nn1 (stereo not given)	> 256	> 256	21 (≈ 47.7 µM)	–	–
OCCc1cn(CC(OCc2ccc(Cl)cc2)c2ccc(Cl)cc2Cl)nn1 (stereo not given)	> 256	> 256	24.3 (≈ 57 µM)	–	–
OCCc1cn(CC(OCc2ccc(OC(F)(F)F)cc2)c2ccc(Cl)cc2Cl)nn1 (stereo not given)	> 64	> 64	–	–	–
OCCc1cn(CC(OCc2ccc(F)cc2F)c2ccc(Cl)cc2Cl)nn1 (stereo not given)	> 256	128 (≈ 299 µM)	33.7 (≈ 78.6 µM)	–	–
Clc1ccc(COC(Cn2ccnc2)c2ccc(Cl)cc2Cl)cc1 (stereo not given) [ECONAZOLE]	16 (≈ 41.9 µM)	16 (≈ 41.9 µM)	–	1	–
CO[C@H]1/C=C/O[C@@]2(C)Oc3c(C)c(O)c4c(O)c(c(/C=N/N5CCN(C)CC5)c(O)c4c3C2=O)NC(=O)/C(C)=C\C=C\[C@H](C)[C@H](O)[C@@H](C)[C@@H](O)[C@@H](C)[C@H](OC(C)=O)[C@@H]1C [RIFAMPIN]	–	0.0625 (≈ 0.0759 µM)	–	–	–
